Assay outcomes from PubChem BioAssay.
PDI inh = inhibitors of human PDI, primary screen, biochemical, turbidity, single point, plate reader. Protein disulfide-isomerase (Homo sapiens), P07237. PDI insulin aggregation turbidity, A650, 90 min. inhibition, % at 10 µM. hit rate 0.052% among 350,000. AID 588391, 2011;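 active means mean inhibition across replicates of 30% or more, whatever share of single replicates reach that level; inconclusive means mean inhibition below 30% while every single replicate reaches 30%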
PvdQ inh = P. aeruginosa PvdQ acylase inhibitors, primary screen, biochemical, fluorescence, plate reader and imaging, single point; hit rate 0.063% among 340,000; inhibition, % at 10 µM; AID 488965, 2010; purified PvdQ acylase; PvdQ acylase [Pseudomonas aeruginosa LESB58]; in the data active means inhibition above about 30%, passing the limit was not always enough; inconclusive means no clear call, values can overlap the other calls;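 further: 0% = vehicle neutral wells and 100% = reference inhibitor wells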
rRNA inh HTS = reduced GFP signal of wild-type E. coli, primary screen, bacterial rRNA inhibitor project, GFP/RFP fluorescence, OD600, single point; hit rate 1.6% among 350,000; AID 720706, 2013; GFP signal change (wild-type ribosome), % (concentration not given with the values); E. coli WT GFP vs humanized-ribosome RFP mutants, 24 h; hits give low values; DMSO median 0, no signal -100;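 active means significant combined selectivity score with lowered wild-type GFP, culture density cut under 30%, mutant RFP and density less affected; inactive means any of these conditions unmet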
ERp5 inh = inhibitors of ERp5-driven insulin aggregation, primary screen, biochemical, turbidity, absorbance 650 nm, single point; Protein disulfide-isomerase A6 (Homo sapiens), Q15084; 90 min; inhibition, % at 9.99 µM; hit rate 0.05% among 350,000; AID 651711, 2012;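 active means mean replicate inhibition above about 25%, with every replicate also reaching it, limit read from the data, passing the limit was not always enough; inconclusive means only one of those two criteria met; inactive means neither criterion met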
Target sequence (Q15084 whole entry, looked up): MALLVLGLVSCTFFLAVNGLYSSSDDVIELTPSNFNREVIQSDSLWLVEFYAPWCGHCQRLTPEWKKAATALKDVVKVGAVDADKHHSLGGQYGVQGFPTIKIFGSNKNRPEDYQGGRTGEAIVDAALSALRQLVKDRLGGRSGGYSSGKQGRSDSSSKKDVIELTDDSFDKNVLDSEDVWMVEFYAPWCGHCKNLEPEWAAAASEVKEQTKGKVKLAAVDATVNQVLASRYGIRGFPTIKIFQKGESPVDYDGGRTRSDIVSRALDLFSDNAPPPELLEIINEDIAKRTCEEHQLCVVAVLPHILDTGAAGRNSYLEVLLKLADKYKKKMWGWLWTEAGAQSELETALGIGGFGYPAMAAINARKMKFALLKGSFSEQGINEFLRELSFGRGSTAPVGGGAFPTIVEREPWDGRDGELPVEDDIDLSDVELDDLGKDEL
HIV Env fusion = inhibitors of HIV-1 Env-driven cell-cell fusion, primary screen, HeLa-JRFL effector, CEM21 target cells, luciferase | inhibition, % at 12.3 µM | hit rate 1.1% among 360,000;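 active means mean replicate inhibition score of at least 50 and every replicate individually at or above 50; inconclusive means only one of the two criteria met; inactive means mean below 50 and not all replicates reaching 50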;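 further: 0% = plate neutral controls and 100% = maraviroc near 300 nM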
FN deposition inh = inhibitors of fibronectin matrix deposition, primary screen, AH1F cells, Alexa488-fibronectin fluorescence, plate reader. inhibition, % at 12.6 µM. hit rate 0.086% among 350,000. AID 743247, 2014. AH1F fibroblasts, overnight;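 active means mean inhibition across replicates of 30% or more, regardless of how many single replicates reach that level; inconclusive means mean under 30% yet at least half of replicates reach 30%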;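 further: positive control wells lacked labelled fibronectin entirely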
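Test system: AH1F fibroblast monolayer depositing Alexa488-labelled fibronectin into matrix. Input: 10000 cells per well. Technique: fluorescence, ex 485 nm, em 525 nm. Buffer or medium: DMEM plus 2% serum, read in PBS. Timing: 1 h cell adhesion before compound, then overnight fibronectin incubation. Compound: single dose, pinned. Read-out basis: inhibition from reduced deposited-fibronectin fluorescence.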
AID977621 = growth inhibition of wild-type GFP E. coli, dose response, H69 mutant RFP, cherry-pick | shares compounds with rRNA inh HTS | E. coli wild-type GFP strain growth, fluorescence, 24 h | activity change, negative = inhibition at 50 µM | 1,900 tested, under 10 active | AID 977621, 2014;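 active means Wild-type ribosome reporter drop at least double the humanized mutant ribosome reporter drop, growth loss under a set limit; inconclusive means no clear call, values can overlap the other calls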;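 further: wild-type GFP and H69 mutant RFP strains grown together 50/50 in each well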
AID977628 = E. coli growth inhibition, wild-type GFP versus h24 humanized RFP strain, dose response, h24 mutant RFP vs wild-type GFP, cherry-pick; shares compounds with rRNA inh HTS; E. coli WT GFP strain growth, fluorescence, 24 h; activity change, negative = inhibition at 50 µM; 1,900 tested, under 10 active; AID 977628, 2014;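 active means compound lowering the normal-ribosome reporter at least twice as much as the humanized-ribosome reporter, growth loss under a set limit; inconclusive means no clear call, values can overlap the other calls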;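 further: wild-type GFP and h24 humanized RFP strains co-cultured 1 to 1 per well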
* hit, by the source's call; ? = inconclusive; . = no result shown; [ ] = remark or other dose. Shown are actives, neighbours in structure and some others; about 2.2% of the full set was active somewhere.

SMILES | PDI inh | PvdQ inh | rRNA inh HTS | ERp5 inh | HIV Env fusion | FN deposition inh | AID977621 | AID977628
C[C@H](CO)N1C[C@H](C)[C@H](CN(C)Cc2ccc(C(=O)O)cc2)OCCCC[C@H](C)Oc2ccc(NC(=O)c3ccccc3)cc2C1=O | . | . | -0.7 | -4.7 | 11.0[16.7 µM] | -6.9 | . | .
Cc1ccc2c(c1C)OC(=O)CC2c1ccccc1 (stereo unspecified) | -0.9 | -16.6 | -27.3* | -0.8 | -59.4 | 2.2 | . | ?
COc1ccc(NC(=O)Nc2ccc3c(c2)C(=O)N([C@H](C)CO)C[C@H](C)[C@@H](CN(C)S(=O)(=O)c2c(C)noc2C)OCCCC[C@H](C)O3)cc1 | . | . | -2.5 | . | ? | . | . | .
CN(C)C(=O)[C@@]1(Cc2ccccc2N=[N+]=[N-])N=C(c2ccc(OCCCO)cc2)O[C@H]1c1ccccc1N=[N+]=[N-] | . | . | . | 1.2 | 8.3[16.7 µM] | . | . | .
COc1ccc2c3c(n(C)c2c1)[C@@H](CO)N(C(=O)Nc1cccc(F)c1)CC31CN(C)C1 | . | . | 7.0 | 6.5 | . | . | . | .
Cc1cc(C)cc(NC(=O)COC(=O)CC2CCCC2)c1 | -0.8 | 1.7 | -19.2* | -8.8 | 2.4 | 3.1 | -12.5 | -6.41
O=C(Nc1ccccc1F)N1CCCCN2[C@@H](CO)[C@H](c3ccc(C#Cc4cccnc4)cc3)[C@@H]2C1 | . | . | -18.6* | 0.8 | . | . | -8.54 | ?
CC(=O)Nc1ccc(OCc2nnc(-c3ccccc3)o2)cc1 | -1.6 | -5.5 | -22.8* | 3.3 | -22.7 | 2.3 | ? | -17.3
O=C(/C=C/c1ccc(F)cc1)NC(=S)N1CCOCC1 | -3.2 | -1.2 | 11.0 | 2.6 | -14.7 | 9.6 | . | .
CN(C)C(CNS(=O)(=O)c1cc([N+](=O)[O-])ccc1Cl)c1ccco1 (stereo unspecified) | 3.2 | 8.2 | -2.3* | 7.5 | -4.4 | -4.5 | . | -11.5
C[C@@H]1CN([C@H](C)CO)C(=O)c2cc(C3=CCCC3)cnc2O[C@H]1CN(C)C(=O)c1ccc2c(c1)OCO2 | . | . | 1.8 | 1.5 | 5.5[16.7 µM] | . | . | .
Cc1cc(N2CCN(C(c3ccccc3)c3ccccc3)CC2)n2ncnc2n1 | 5.7 | -5.0 | . | . | -32.2 | . | . | .
Cc1nn(CC(O)COc2ccc3c(c2)CCC3)c(C)c1Br (stereo unspecified) | 3.9 | -11.4 | . | . | -4.4 | 0.4 | . | .
O=C(Nc1ccc(C(=O)N2CCOCC2)cc1)C1CCCC1 | -7.9 | -20.9 | -4.4* | 4.0 | -11.4 | 2.1 | 3.37 | 8.33
NS(=O)(=O)c1cccc(NC(=O)COc2ncnc3c2cnn3-c2ccccc2)c1 | 0.0 | -15.3 | -19.5* | -0.3 | -31.2 | 3.3 | ? | .
COc1cccc(OC)c1C(=O)Nc1cc(Cl)ccc1N1CCOCC1 | 0.1 | -2.6 | . | . | . | . | . | .
CCC(=O)N1CC2(CCN(C(=O)NC(C)C)CC2)c2c(n(C)c3cc(OC)ccc23)[C@H]1CO | . | . | -1.4 | -3.9 | . | . | . | .
CCN(CC)CCN(C(=O)c1cc2ccccc2cc1OC)c1nc2ccc(OC)cc2s1 | 0.4 | -12.3 | -35.2 | 2.3 | 11.0 | 2.1 | . | .
CN1CCN(C2CN(Cc3ccccc3)S(=O)(=O)C2)CC1 (stereo unspecified) | . | . | 12.0 | -6.2 | -10.2 | 1.3 | . | .
Cc1cccc(NC(=O)NNC(=O)c2ccc3ccccc3c2O)c1 | -3.6 | -8.6 | -11.5 | 0.9 | -35.4 | . | . | .
CCCNC(=O)N1CC2(CN(C(=O)C3CC3)C2)c2c([nH]c3cc(OC)ccc23)[C@@H]1CO | . | . | 4.9 | 6.7 | . | . | . | .
C[C@H](CO)N1C[C@H](C)[C@H](CN(C)CC2CC2)Oc2cc(C3=CCCC3)ccc2S1(=O)=O | . | . | 2.5 | 0.8 | 12.6[16.7 µM] | . | . | .
Nc1nc(Nc2ccccc2F)nc(NCc2ccco2)c1[N+](=O)[O-] | -4.7 | -0.9 | -20.3* | -2.1 | -0.6 | -6.9 | ? | .
O=C1OCCC1Sc1nnc(-c2ccccc2)o1 (stereo unspecified) | -4.2 | -8.7 | . | . | . | . | . | .
O=C(Nc1ccc2c(c1)OCCO2)C1c2ccccc2OCC(=O)N1Cc1ccc2c(c1)OCO2 (stereo unspecified) | . | . | -11.6 | 1.4 | 10.5 | 5.8 | . | .
SMILES | PDI inh | PvdQ inh | rRNA inh HTS | ERp5 inh | HIV Env fusion | FN deposition inh | AID977621 | AID977628
Cc1c(Cc2ccccc2)sc(NC(=O)Cc2ccccc2)c1C(N)=O | -1.3 | -11.5 | -17.9* | -2.8 | . | . | -4.49 | -10.6
COc1cccc(CC(=O)OC(C)C(=O)NCc2ccc3c(c2)OCO3)c1 (stereo unspecified) | 0.2 | -12.0 | -30.5* | -4.2 | -14.2 | -3.2 | ? | ?
Cc1cc(C)c(OCC(=O)OCC(=O)N2CCc3ccccc3C2)c(C)c1 | 3.6 | 7.7 | -15.8* | 4.4 | 6.3 | 2.6 | . | -9.6
COc1cc2ccccc2cc1C(=O)NC1CCCCC1 | -7.4 | -7.5 | -27.9* | -1.3 | -23.2 | -4.5 | -15.6 | -9.67
COc1cccc(-c2ccc(C3[C@@H]4CN(C(=O)Cc5ccccc5)C[C@H]3N4)cc2)c1 (stereo partly specified) | . | . | -11.3 | . | . | 4.4 | . | .
COC(=O)c1cn(C(=O)c2ccc(OC)cc2)c2ccccc12 | 6.3 | -4.6 | -25.8* | 2.3 | -118.4 | 3.6 | 2.36 | -9.2
N#C[C@@H]1[C@H](c2ccccc2-c2ccc(F)cc2)[C@H](CO)N1C(=O)NC1CCCC1 | . | . | -9.4 | 0.7 | . | 1.3 | . | .
COc1ccc(OC)c(CN2CCCC(C(=O)c3ccccc3SC)C2)c1 (stereo unspecified) | -14.7 | -14.7 | -18.4* | -2.3 | 33.7 | 4.3 | . | ?
COc1cc(OC)nc(Oc2ccccc2C(=O)Oc2ccc(C)cc2)n1 | 0.8 | -10.8 | -23.8* | 3.6 | . | . | -20.7 | .
COc1ccc2c3c(n(C)c2c1)[C@@H](CO)N(C(=O)c1cccc(F)c1)CC31CCN(CC2CC2)CC1 | . | . | 0.9 | . | . | . | . | .
CC(=O)c1ccc(N2CCN(C(=O)C3CCN(S(=O)(=O)c4ccc5c(c4)CC(C)N5C(C)=O)CC3)CC2)cc1 (stereo unspecified) | 11.9 | 4.9 | -19.0* | -13.3 | -4.9 | 4.8 | -13.7 | .
O=C(c1cc(S(=O)(=O)N2CCOCC2)ccc1Cl)N1CCc2ccccc2C1 | -12.1 | 5.4 | -20.2* | 1.8 | -6.2 | 3.1 | -12.4 | -9.05
COc1cccc(NC(=O)C(c2ccccc2)N2CCN(c3ccccn3)CC2)c1 (stereo unspecified) | 0.8 | 4.8 | -19.1* | 0.1 | -4.7 | -4.0 | -5.86 | -13.8
Cn1c2ccccc2c2cc([N+](=O)[O-])ccc21 | 1.3 | -8.2 | 8.2 | -0.6 | 4.7 | 11.7 | . | .
CCc1nnc(NC(=O)CSc2ncc(-c3ccccc3)[nH]2)s1 | -0.3 | -6.2 | -19.6* | 4.2 | . | . | 7.72 | -0.476
